GASC-1 inh – blocks human GASC-1 demethylase activity | AID 2099 | Q9H3R0 | inhibition, % at 2.35 µM | hit rate 0.069% among 330,000 | GST-JMJD2C(1-420) H3K9me3 demethylation, DELFIA europium;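 active = more than half of a compound's replicate wells show inhibition beyond 50%, single wells judged on their own value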;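 note: signal counts dimethyl H3K9 product captured on neutravidin plate; 0% = median of DMSO wells and 100% = 0.3 times that DMSO median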
NR2E3 ag-1 – activates human NR2E3 receptor | Q9Y5X4 | CHO-S Gal4-NCOR/VP16-NR2E3 two-hybrid, luciferase | inhibition of corepressor binding, % at 3.98 µM | hit rate 0.35% among 360,000 | AID 602229;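 active = inhibition above the mean of all tested compounds plus 3 SD, cut at about 70% in these data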;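 note: 0% = DMSO with NR2E3 transfected cells and 100% = cells lacking NR2E3 construct; higher means lower luciferase signal from less NR2E3 corepressor binding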
Target sequence (Q9Y5X4 whole entry, looked up, the tested form may be a part): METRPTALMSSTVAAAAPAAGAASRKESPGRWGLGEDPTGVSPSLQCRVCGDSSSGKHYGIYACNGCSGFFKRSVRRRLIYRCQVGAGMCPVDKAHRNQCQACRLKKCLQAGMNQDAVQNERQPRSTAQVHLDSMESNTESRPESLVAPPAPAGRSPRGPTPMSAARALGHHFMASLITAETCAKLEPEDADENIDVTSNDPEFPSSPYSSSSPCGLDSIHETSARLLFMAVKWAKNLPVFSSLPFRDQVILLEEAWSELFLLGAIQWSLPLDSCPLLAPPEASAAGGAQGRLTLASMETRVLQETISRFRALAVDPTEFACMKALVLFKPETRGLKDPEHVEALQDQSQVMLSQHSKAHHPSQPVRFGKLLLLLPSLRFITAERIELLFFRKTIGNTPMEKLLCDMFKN
DAX1 inh-1 – inhibits human nuclear receptor DAX1. HEK293 Gal4-DAX1 luciferase reporter, luminescence. P51843. inhibition, % at 6.75 µM. AID 504766. hit rate 0.99% among 340,000;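 active = inhibition above the mean over all tested compounds plus 3 SD, cut at about 4.2% in these data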;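 note: 0% = DAX1-transfected cells with DMSO and 100% = empty-vector control cells with DMSO; inhibition shows as a rise in luminescence from relieved DAX1 repression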
Target sequence (P51843 207-470 limits assumed): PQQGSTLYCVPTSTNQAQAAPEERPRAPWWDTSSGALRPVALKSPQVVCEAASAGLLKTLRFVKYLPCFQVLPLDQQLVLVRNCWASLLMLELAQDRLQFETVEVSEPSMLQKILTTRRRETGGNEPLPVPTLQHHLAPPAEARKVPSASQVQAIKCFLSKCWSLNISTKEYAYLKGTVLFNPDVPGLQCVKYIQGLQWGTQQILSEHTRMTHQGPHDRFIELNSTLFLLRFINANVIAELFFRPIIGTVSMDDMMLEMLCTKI
NR2E3 ag-2 – NR2E3 (human) agonism; hit rate 0.12% among 320,000; AID 2300; GST-NR2E3/biotin-RetCOR TR-FRET, 1536-well; Q9Y5X4; inhibition of corepressor binding, % at 4.78 µM;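 active = percent inhibition above the cutoff of mean plus 3 SD of all tested compounds, set per screening campaign, cut at about 20% in these data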;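 note: 0% = DMSO wells and 100% = biotin wells as full block of FRET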
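Material: NR2E3–RetCOR corepressor complex / Incubation: Compound–protein incubation for 5 h at 4 °C / Dosing: compound at 4.8 µM, single dose / Detection: time-resolved FRET / Benchmarks: high control biotin, low control 0.6% DMSO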
DAX1 inh-2 – DAX1 (NR0B1) inhibition, primary screen; HEK293T StAR-luciferase reporter, SF-1/DAX-1 repression relief; hit rate 1.1% among 370,000; AID 652010; inhibition, % at 6.8 µM;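 active = inhibition above the mean over all tested compounds plus 3 SD, cut at about 3.6% in these data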;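 note: 0% = DAX-1 cells with DMSO and 100% = cells lacking DAX-1 with DMSO; higher inhibition means more luminescence from relief of DAX-1 repression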
SMARCA2 activ – increases SMARCA2 function in MMTV reporter cells; activation, % at 9.1 µM; hit rate 1% among 370,000; MG213 cells, MMTV-luciferase reporter, dexamethasone, overnight; in the data active = activation above about 7.8%;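 note: 0% = vehicle wells and 100% = reference activator wells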
* = called active by the depositor. An excerpt weighted towards active compounds, which were near 3.2% of everything screened.

Screening CCOC(=O)CSc1nnc(Cn2c(=O)sc3ccccc32)n1C returned GASC-1 inh 104, NR2E3 ag-1 11, DAX1 inh-1 5.8*, NR2E3 ag-2 0, DAX1 inh-2 0 and SMARCA2 activ 3.
C#Cc1ccc([C@@H]2C=C(C(=O)N3CCN(Cc4ccccc4)CC3)O[C@H](OCCCCO)C2)cc1 was read as GASC-1 inh 1, NR2E3 ag-1 75*, DAX1 inh-1 -3 and NR2E3 ag-2 -1.
C#CCN1CC(N(C)CCOC(=O)c2ccc(C(C)(C)C)cc2)CS1(=O)=O (stereo not drawn) was read as DAX1 inh-2 -1 and SMARCA2 activ -4.
Screening CC(=O)OCCCN1CCC2(CCC(c3ccccc3)CC2)C1=O (stereo not drawn) returned DAX1 inh-2 -1 and SMARCA2 activ -3.
`C=CCn1c(N)cc(=O)nc1SCC(=O)Nc1ccc(C(=O)OC)cc1` gave GASC-1 inh 7, NR2E3 ag-1 1, DAX1 inh-1 0, NR2E3 ag-2 2, DAX1 inh-2 0 and SMARCA2 activ 1.
Screening CN(C(=O)c1ccc(NC(=O)Cc2ccc([N+](=O)[O-])cc2)cc1)C1CCCC1 returned GASC-1 inh 3, NR2E3 ag-1 4, DAX1 inh-1 0, DAX1 inh-2 0 and SMARCA2 activ -1.
`Cc1ccc(OC(=O)c2ccc(S(=O)(=O)N(C)C)cc2)c(-n2nc3ccccc3n2)c1` gave GASC-1 inh -17, NR2E3 ag-1 -80, DAX1 inh-1 4.3*, NR2E3 ag-2 1, DAX1 inh-2 3 and SMARCA2 activ 5.
COc1ccc(/C=C2\SC(=O)N(CC(=O)NN3CCN(C)CC3)C2=O)cc1OC was read as GASC-1 inh 6, NR2E3 ag-1 -43, DAX1 inh-1 4.7*, NR2E3 ag-2 2, DAX1 inh-2 0 and SMARCA2 activ -2.
Screening O=C(Nc1cccc(-c2cn3cccnc3n2)c1)c1ccc2c(c1)OCO2 returned GASC-1 inh 6, NR2E3 ag-1 -19, DAX1 inh-1 1, NR2E3 ag-2 0, DAX1 inh-2 -1 and SMARCA2 activ 4.
For CN(Cc1ccccc1Cl)C(=O)CCNC(=O)c1ccco1 the results were NR2E3 ag-1 -3, DAX1 inh-1 10*, DAX1 inh-2 2 and SMARCA2 activ 1.
`O=C(CSc1nnc(-c2ccco2)n1-c1ccc(Cl)cc1)Nc1ccccc1-c1ccccc1` gave DAX1 inh-2 -1 and SMARCA2 activ -3.
For COc1ccc(S(=O)(=O)NC(C)C(=O)NCc2cccnc2)cc1OC (stereo not drawn) the results were GASC-1 inh -1, NR2E3 ag-1 2, DAX1 inh-1 4.5*, NR2E3 ag-2 -2, DAX1 inh-2 0 and SMARCA2 activ -3.
O=c1cc(-c2ccccc2)oc2cc(O)ccc12 was read as NR2E3 ag-1 -92, DAX1 inh-1 2, DAX1 inh-2 4.5* and SMARCA2 activ 4.
`C=C1CCC2C(C)(C)CCC[C@]2(C)[C@H]1CC1=C(O)C(=O)C(CO)=CC1=O` (stereo partly drawn) gave DAX1 inh-2 -7 and SMARCA2 activ -7.
`Cc1cc(C(=O)COc2cccnc2[N+](=O)[O-])c(C)n1Cc1ccco1` gave GASC-1 inh 4, NR2E3 ag-1 29, DAX1 inh-1 -1, NR2E3 ag-2 0, DAX1 inh-2 -4 and SMARCA2 activ -5.
CCCC[C@@H]1C=C(C(=O)O)[C@H](c2ccc(C)cc2)N1S(=O)(=O)c1ccc(C)cc1 was read as GASC-1 inh 12, NR2E3 ag-1 9, DAX1 inh-1 1, DAX1 inh-2 0 and SMARCA2 activ -2.
Screening Clc1ccc([C@H]2OC[C@@]3(CNCCN4CCOCC4)CS[C@H](c4ccc(Cl)cc4)N23)cc1 returned DAX1 inh-2 0 and SMARCA2 activ -3.
Screening O=C(O)c1ccccc1C(=O)c1ccc(Sc2ccc(Cl)cc2)c([N+](=O)[O-])c1 returned GASC-1 inh 15, NR2E3 ag-1 43, DAX1 inh-1 8.1*, NR2E3 ag-2 -4, DAX1 inh-2 0 and SMARCA2 activ 0.
NC(CSC(c1ccccc1)(c1ccccc1)c1cccc2ccccc12)C(=O)O (stereo not drawn) was read as NR2E3 ag-1 15 and DAX1 inh-1 4.5*.
For COc1ccc(CC(=O)Nc2ccc(-c3ccc4nnc(C)n4n3)cc2)cc1OC the results were GASC-1 inh 0, NR2E3 ag-1 -45, DAX1 inh-1 5.7*, NR2E3 ag-2 -2, DAX1 inh-2 1 and SMARCA2 activ -5.
Screening O=C(CSc1nnc(CNC(=O)c2ccccc2F)o1)NCCc1ccccc1 returned GASC-1 inh 108*, NR2E3 ag-1 -2, DAX1 inh-1 1, NR2E3 ag-2 1, DAX1 inh-2 -1 and SMARCA2 activ -2.
CC(C)(C)c1ccc(C(=O)/C(C#N)=C/c2cccs2)cc1 was read as GASC-1 inh -7, NR2E3 ag-1 -7, DAX1 inh-1 4.6*, NR2E3 ag-2 2, DAX1 inh-2 0 and SMARCA2 activ -5.
CC(C)C(=O)N1CCCCCCN1C(=O)C(C)C was read as NR2E3 ag-1 18, DAX1 inh-1 4.4*, DAX1 inh-2 -1 and SMARCA2 activ -8.
For CCCN1CCN(CCCNC(=O)c2cc3c(=O)n(C)c4ccccc4c3n2C)CC1 the results were GASC-1 inh -9, NR2E3 ag-1 -8, DAX1 inh-1 8.4*, NR2E3 ag-2 3, DAX1 inh-2 2 and SMARCA2 activ -2.
Screening Cc1cccc(NC(=O)C2CCN(c3ncccn3)CC2)c1C returned DAX1 inh-2 -2 and SMARCA2 activ -1.
O=C(CCN1C(=O)/C(=C/c2ccc3c(c2)OCO3)SC1=S)Nc1ccc(C(=O)O)cc1 was read as GASC-1 inh 2, NR2E3 ag-1 -40, DAX1 inh-1 1, NR2E3 ag-2 -1, DAX1 inh-2 0 and SMARCA2 activ -2.
Screening O=C(CCCCCN1C(=O)c2ccccc2C1=O)Nc1ccccc1 returned GASC-1 inh 10, NR2E3 ag-1 -10, DAX1 inh-1 1, NR2E3 ag-2 1, DAX1 inh-2 1 and SMARCA2 activ -3.
For CCN(CC)CCNc1ccnc2cc(Cl)ccc12 the results were GASC-1 inh 0, NR2E3 ag-1 -22, DAX1 inh-1 0, NR2E3 ag-2 2, DAX1 inh-2 0 and SMARCA2 activ 1.
For O=C(O)c1cc([N+](=O)[O-])ccc1Nc1ccccc1 the results were GASC-1 inh 3, NR2E3 ag-1 -7, DAX1 inh-1 4.3*, NR2E3 ag-2 -2, DAX1 inh-2 0 and SMARCA2 activ -3.
Screening C=CCn1c(N)cc(=O)nc1SCC(=O)Nc1ccc(C(=O)OCC)cc1 returned GASC-1 inh 9, NR2E3 ag-1 1, DAX1 inh-1 5.8*, NR2E3 ag-2 -3, DAX1 inh-2 0 and SMARCA2 activ -2.
`CC(C)(C)NC(=S)NNC(=O)c1ccc2ncccc2c1` gave GASC-1 inh 0, NR2E3 ag-1 -103, DAX1 inh-1 2, NR2E3 ag-2 2, DAX1 inh-2 3.8* and SMARCA2 activ 4.

Source: PubChem BioAssay
